Assay results from article PMC6626068 (Journal of Advanced Research, 2019).
Read-outs that look alike come from different tables or passages of the source.

Columns and labels:
Type in all cases: cell-based
HeLa = test: MTT cytotoxicity assay, HeLa cells; conditions: 72 h; for IC50: read-out: IC50 (μM) HeLa
How it was run: (§1)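 Cells were grown in DMEM with 10% FBS and 1% penicillin/streptomycin at 37 °C under 5% CO₂, then seeded at 1 × 10⁴ cells/well. After 24 h they received the test compound at 0, 2.5, 5, 10, 20 and 40 μM for 72 h, with doxorubicin as positive control. MTT (5 mg/mL stock) was added for 4 h, formazan dissolved in DMSO for 10 min, A570 read, and IC50 calculated.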

HepG2 = test: MTT cytotoxicity assay, HepG2 cells; conditions: read-out: IC50 (μM) HepG2
How it was run: as §1

MCF-7 = test: MTT cytotoxicity assay, MCF-7 cells; conditions: for IC50: read-out: IC50 (μM) MCF-7
How it was run: as §1

HCT-116 = test: MTT cytotoxicity assay, HCT-116 cells; conditions: read-out: IC50 (μM) HCT-116
How it was run: as §1

MDA-MB-231 = test: MTT cytotoxicity assay, MDA-MB-231 cells; conditions: read-out: IC50 (μM) MDA-MB-231
How it was run: as §1

HUVEC = test: MTT cytotoxicity assay, normal cell line HUVEC; conditions: read-out: IC50 (μM) HUVEC, 72 h
HeLa cells = test: Annexin V/PI double staining flow cytometry, HeLa; conditions: 1 μM, 48 h (positive control)
MCF-7 cells = test: Annexin V/PI double staining flow cytometry, MCF-7; conditions: MCF-7, 1 μM, 48 h (positive control)
GFP-LC3-HeLa cells = test: Autophagy detection using GFP-LC3 expression in HeLa cells; conditions: 25 μM, 24 h, observation control
How it was run: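 HeLa cells stably expressing GFP-LC3, grown in 24-well plates, were exposed to the test compound for 24 h, either at 10 μM for screening or at 2.5, 5, 10 and 20 μM. Chloroquine phosphate at 25 μM served as the observation control. GFP-LC3 puncta were imaged by fluorescence microscopy, and dots per cell were counted.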

## 3,9-dihydroxypterocarp-6a-en [Compound 17]
HeLa; MTT, means ± SEM (n = 3)
  IC50: 36.1 ± 7.34 µM
HepG2; MTT, 72 h, means ± SEM (n = 3)
  IC50: 34.2 ± 1.87 µM
MCF-7; MTT, 72 h, means ± SEM (n = 3)
  IC50: 30.3 ± 1.32 µM
HCT-116; MTT, 72 h, means ± SEM (n = 3)
  IC50: 39.7 ± 2.06 µM
MDA-MB-231; MTT, 72 h, means ± SEM (n = 3)
  IC50: 36.8 ± 5.61 µM
HUVEC; normal cell line, MTT, compounds at 50 μM, means ± SEM (n = 3)
  IC50: > 50 µM

## COc1cc2c(c(OC)c1OC)-c1ccc(OC)c(=O)cc1[C@@H](NC(C)=O)CC2 [Colchicine, colchicine]
HeLa cells
  apoptosis rate (early + late apoptotic cells): 45.62%
MCF-7 cells
  apoptosis rate (early + late apoptotic cells): 38.01%

## COc1cc(OC)c(-c2coc3c(CC=C(C)C)c(OC)c(OC)cc3c2=O)cc1OC [Compound 4, 8-(γ, γ-dimethylallyl)-6,7,2′,4′,5′-pentamethoxyisoflavone]
HeLa; 50 μM, MTT
  growth inhibition of HeLa cells (primary screening): most active
HeLa; Homo sapiens
  IC50: 7.86 ± 1.21 µM
HepG2; Homo sapiens, HepG2, 72 h
  IC50: 8.74 ± 0.83 µM
MCF-7; 50 μM, 72 h, MTT
  growth inhibition of MCF-7 cells (primary screening): most active
MCF-7; Homo sapiens, MCF7, 72 h
  IC50: 18.5 ± 0.51 µM
HCT-116; Homo sapiens, HCT-116, 72 h
  IC50: 8.61 ± 0.72 µM
MDA-MB-231; Homo sapiens, MDA-MB-231, 72 h
  IC50: 15.8 ± 2.15 µM
HUVEC; Homo sapiens, HUVEC
  IC50: > 50 µM

## COc1cc(-c2coc3c(CC=C(C)C)c(OC)c(OC)c(O)c3c2=O)c(OC)cc1O [Compound 5, 8-(γ, γ-dimethylallyl)-5,4′-dihydroxy-6,7,2′,5′-tetramethoxyisoflavone]
HeLa; Homo sapiens
  IC50: 35.7 ± 3.91 µM
HepG2; Homo sapiens, HepG2, 72 h
  IC50: 31.6 ± 2.06 µM
MCF-7; Homo sapiens, MCF7, 72 h
  IC50: 35.1 ± 1.44 µM
HCT-116; Homo sapiens, HCT-116, 72 h
  IC50: 25.9 ± 0.85 µM
MDA-MB-231; Homo sapiens, MDA-MB-231, 72 h
  IC50: 27.6 ± 4.54 µM
HUVEC; Homo sapiens, HUVEC
  IC50: > 50 µM

## COc1cccc2c1C(=O)c1c(O)c3c(c(O)c1C2=O)C[C@@](O)(C(=O)CO)C[C@@H]3O[C@H]1C[C@H](N)[C@H](O)[C@H](C)O1 [Doxorubicin, reference compound]
HeLa; Homo sapiens
  IC50: 0.03 ± 0.001 µM
HepG2; Homo sapiens, HepG2, 72 h
  IC50: 0.02 ± 0.002 µM
MCF-7; Homo sapiens, MCF7, 72 h
  IC50: 0.02 ± 0.003 µM
HCT-116; Homo sapiens, HCT-116, 72 h
  IC50: 0.03 ± 0.003 µM
MDA-MB-231; Homo sapiens, MDA-MB-231, 72 h
  IC50: 0.03 ± 0.002 µM
HUVEC; Homo sapiens, HUVEC
  IC50: 0.04 ± 0.005 µM

## CCN(CC)CCCC(C)Nc1ccnc2cc(Cl)ccc12 (centres unmarked) [chloroquine phosphate]
GFP-LC3-HeLa cells
  GFP-LC3 dots (autophagosomes): obvious increase in the GFP-LC3 dots
